Data on six compounds can be found in ChEMBL document CHEMBL3351733, “Inhibition of the lymphoid tyrosine phosphatase: the effect of zinc(II) ions and chelating ligand fragments on enzymatic activity” (Bioorg Med Chem Lett, 2014).

Calls of active or inactive are those of the source. The calls are words filed in the database; no cut-off is given here.

Test [1] deals with T1, Tyrosine-protein phosphatase non-receptor type 22 (Homo sapiens) (UniProt Q9Y2R2).
T1 sequence (whole entry): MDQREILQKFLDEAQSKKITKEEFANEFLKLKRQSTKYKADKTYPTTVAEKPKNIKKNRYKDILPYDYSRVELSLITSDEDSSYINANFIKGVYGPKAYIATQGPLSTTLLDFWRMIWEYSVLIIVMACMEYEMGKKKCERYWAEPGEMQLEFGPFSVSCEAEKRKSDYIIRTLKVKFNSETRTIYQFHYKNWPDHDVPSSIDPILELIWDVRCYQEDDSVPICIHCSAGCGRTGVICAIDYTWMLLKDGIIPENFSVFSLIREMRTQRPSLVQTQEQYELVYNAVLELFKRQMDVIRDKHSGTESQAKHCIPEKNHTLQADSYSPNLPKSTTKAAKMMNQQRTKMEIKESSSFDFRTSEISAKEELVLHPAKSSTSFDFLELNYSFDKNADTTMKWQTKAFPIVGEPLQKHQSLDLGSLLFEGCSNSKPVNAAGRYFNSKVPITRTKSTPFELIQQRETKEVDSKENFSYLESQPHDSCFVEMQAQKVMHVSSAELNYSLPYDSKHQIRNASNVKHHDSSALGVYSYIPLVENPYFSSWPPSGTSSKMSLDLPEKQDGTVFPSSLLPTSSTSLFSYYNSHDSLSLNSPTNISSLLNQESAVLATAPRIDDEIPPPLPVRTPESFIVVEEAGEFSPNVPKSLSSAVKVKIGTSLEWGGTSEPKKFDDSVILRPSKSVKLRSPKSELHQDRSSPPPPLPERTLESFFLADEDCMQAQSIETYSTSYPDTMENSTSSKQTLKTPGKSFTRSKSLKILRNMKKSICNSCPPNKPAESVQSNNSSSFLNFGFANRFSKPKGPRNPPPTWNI
Nature of the test: Inhibition of LYP (unknown origin) at 20 to 100 uM incubated for 30 mins at 25 degC before addition of DiFMUP substrate.

Test [2] deals with T1, Tyrosine-protein phosphatase non-receptor type 22 (Homo sapiens). Nature of the test: Protection against 40 uM zinc-acetate-induced inhibition of LYP (unknown origin) at 80 uM incubated for 30 mins at 25 degC before addition of DiFMUP substrate.
Test [3] has as its target T2, Tyrosine-protein phosphatase non-receptor type 22 (Homo sapiens, UniProt Q9Y2R2).
T2 sequence (Q9Y2R2 whole entry): T1 sequence (whole entry)
Nature of the test: Inhibition of LYP (unknown origin) using DiFMUP substrate incubated for 2 hrs. An outline of the steps: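 LYP preincubated with inhibitor for 0, 30, 60 and 120 min before activity was read, without added zinc. IC50 came from the dose-response after the 2 h incubation.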

The target in test [4] is T1, Tyrosine-protein phosphatase non-receptor type 22 (Homo sapiens). Nature of the test: Inhibition of LYP (unknown origin) incubated for 30 mins at 25 degC before addition of DiFMUP substrate in presence of 5 uM zinc acetate. Conditions: TDE = time-dependent effect. An outline of the steps: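 Fragment screen and follow-up dose-response run with 5 μM zinc acetate added to the LYP assay, alongside a parallel series without zinc.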

Test [5] concerns the target T3, Tyrosine-protein phosphatase non-receptor type 1 (Homo sapiens) (UniProt P18031).
T3 sequence (whole entry): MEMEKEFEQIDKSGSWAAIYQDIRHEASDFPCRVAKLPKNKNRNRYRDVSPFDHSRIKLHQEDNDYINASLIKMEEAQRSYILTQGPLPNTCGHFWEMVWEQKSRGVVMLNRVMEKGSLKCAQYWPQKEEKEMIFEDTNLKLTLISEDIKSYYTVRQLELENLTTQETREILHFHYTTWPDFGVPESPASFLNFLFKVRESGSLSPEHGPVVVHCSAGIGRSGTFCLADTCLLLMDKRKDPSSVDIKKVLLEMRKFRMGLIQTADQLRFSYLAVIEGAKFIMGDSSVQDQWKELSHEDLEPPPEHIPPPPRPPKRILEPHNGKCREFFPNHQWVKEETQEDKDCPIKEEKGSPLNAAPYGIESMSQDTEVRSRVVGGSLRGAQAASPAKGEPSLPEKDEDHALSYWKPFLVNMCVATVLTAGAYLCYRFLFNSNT
Nature of the test: Inhibition of PTP1B (unknown origin).

The target of test [6] is T4, Receptor-type tyrosine-protein phosphatase C (Homo sapiens) (UniProt P08575).
T4 sequence (whole entry): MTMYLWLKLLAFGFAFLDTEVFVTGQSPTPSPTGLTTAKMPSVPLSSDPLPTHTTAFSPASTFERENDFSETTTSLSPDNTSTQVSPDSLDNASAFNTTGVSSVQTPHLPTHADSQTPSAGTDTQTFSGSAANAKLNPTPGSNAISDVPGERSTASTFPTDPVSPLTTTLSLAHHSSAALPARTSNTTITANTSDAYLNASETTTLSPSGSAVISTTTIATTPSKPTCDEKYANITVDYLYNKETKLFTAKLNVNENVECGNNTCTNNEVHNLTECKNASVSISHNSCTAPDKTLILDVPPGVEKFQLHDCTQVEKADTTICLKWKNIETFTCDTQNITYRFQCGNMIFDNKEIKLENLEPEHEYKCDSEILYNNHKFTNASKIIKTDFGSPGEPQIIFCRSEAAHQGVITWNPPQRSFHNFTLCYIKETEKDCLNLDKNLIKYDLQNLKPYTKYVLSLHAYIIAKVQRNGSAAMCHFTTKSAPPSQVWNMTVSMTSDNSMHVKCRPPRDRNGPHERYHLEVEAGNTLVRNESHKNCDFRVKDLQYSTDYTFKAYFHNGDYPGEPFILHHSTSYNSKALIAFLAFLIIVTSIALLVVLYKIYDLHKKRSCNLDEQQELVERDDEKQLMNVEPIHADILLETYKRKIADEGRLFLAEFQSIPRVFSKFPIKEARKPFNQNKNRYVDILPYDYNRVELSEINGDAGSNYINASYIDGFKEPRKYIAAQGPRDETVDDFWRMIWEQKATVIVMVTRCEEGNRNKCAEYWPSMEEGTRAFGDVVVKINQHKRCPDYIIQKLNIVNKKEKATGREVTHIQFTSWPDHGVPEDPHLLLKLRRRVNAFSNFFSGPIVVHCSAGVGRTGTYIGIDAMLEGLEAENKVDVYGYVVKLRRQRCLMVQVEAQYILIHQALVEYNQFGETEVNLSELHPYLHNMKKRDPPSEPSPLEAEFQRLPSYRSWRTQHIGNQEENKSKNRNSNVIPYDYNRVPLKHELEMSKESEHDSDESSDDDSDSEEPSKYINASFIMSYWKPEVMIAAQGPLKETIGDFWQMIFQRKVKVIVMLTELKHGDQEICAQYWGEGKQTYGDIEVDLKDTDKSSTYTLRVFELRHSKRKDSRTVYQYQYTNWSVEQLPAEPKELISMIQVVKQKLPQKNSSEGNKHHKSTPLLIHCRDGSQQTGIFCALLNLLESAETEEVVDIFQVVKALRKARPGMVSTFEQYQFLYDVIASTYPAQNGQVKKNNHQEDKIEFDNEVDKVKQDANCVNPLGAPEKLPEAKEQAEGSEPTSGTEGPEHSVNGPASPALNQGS
Nature of the test: Inhibition of CD45 (unknown origin).

The nature of test [7]: Inhibition of YopH (unknown origin).

As for `c1ccc(CNCc2ccccn2)nc1`, the inhibition entry in test [1] was “inactive”. In test [2], the outcome was Active.
Consider `O=C(O)c1cccc(C(=O)O)n1`, for which, in test [1], the inhibition result is “inactive”. In test [2], the result was Active.
The term IC50 denotes the concentration that inhibits the measured activity by half. Low readings indicate greater potency, high ones weaker potency. In turn, `O=C1C=C(O)C(=O)c2ccccc21` [LAWSONE] yielded an IC50 in test [3] of 5600 nM.
In test [3], `O=C1C=Cc2ccccc2C1=O` [1,2-NAPHTHOQUINONE] displayed an IC50 of 1100 nM.
`Oc1ccc(Cl)c2cccnc12`: the inhibition entry in test [1] is “inactive”. Besides, the outcome in test [2] was Active.
Consider `Oc1ccc2ccccc2c1O`, for which the inhibition entry in test [4] was “tde”. The compound further returned an IC50 in test [3] of 2520 nM. The inhibition result in test [5], in test [6] and in test [7] was “Active” each time.
